Data set [1] is described as follows: Lipophilicity, log P of the compound by RP-HPLC analysis. In kind it is physicochemical.
A short description of data set [2]: (§1) Metabolic stability in human liver microsome assessed as compound remaining after 10 mins. The class given is ADME, microsomes. To be noted: liver microsomes, read-out: Stability.
Data set [3] concerns Liver microsomes. As to the kind of experiment: (§2) Metabolic stability in rat liver microsomes assessed as compound remaining after 10 mins. In kind it is ADME, Microsome. To be noted: microsomes, 10 min. In outline:
(§3)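 Liver microsomes incubated for 10 min; read-out is percentage of parent remaining.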
A general note: Microsomes from liver hold many membrane-bound enzymes, among them those of drug oxidation.

Data set [4] can be described thus: Oral bioavailability in rat at 1 mg/kg. In kind it is ADME, organism-based. The following applies: in vivo. In outline: (§4)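 Rat PK. Dosing was either 1 mg/kg IV/PO in 10% DMAC/10% EtOH/10% cremophor/70% H2O, or 1 mg/kg IV in 10% EtOH/10% cremophor/80% H2O, or 2 mg/kg IV with 5 mg/kg PO in 10% EtOH/10% cremophor/80% H2O. Read-outs: CL, Vss, t1/2, F.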
Data set [5] in a line: as §2. To be noted: liver microsomes, read-out: Stability. In kind it is ADME, Microsome. In outline:
as §3

For data set [6], the system named is Rattus norvegicus. In words: Volume of distribution at steady state in rat at 1 mg/kg, iv and po. The class given is ADME, organism-based. On the set-up: dose 1 mg/kg, route oral. The following applies: in vivo. In outline:
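Rats dosed at 1 mg/kg by both IV and PO routes in 10% DMAC/10% EtOH/10% cremophor/70% H2O. Steady-state volume of distribution was derived from the IV plasma profile.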

Data set [7] is described as follows: Half life in rat at 1 mg/kg, iv and po. The class given is ADME, organism-based. To be noted: in vivo. On the set-up: dose 1 mg/kg, route oral. In outline: as §4
Data set [8] in a line: Permeability from apical to basolateral side of human Caco2 cells. The class given is ADME, cell-based. The following applies: Caco-2, read-out: permeability. (Caco-2 cells form a polarised layer with tight junctions and transporters.)
The subject of data set [9] is Liver microsomes. Described as §1. To be noted: microsomes, 10 min. In kind it is ADME.
Data set [10] relates to Plasma. In words: Plasma concentration in rat at 1 mg/kg, iv followed by administered […] of sustaining dose. The following applies: in vivo. In kind it is ADME, organism-based.
Data set [11] concerns Plasma. As to the kind of experiment: Plasma concentration in rat at 1 mg/kg, iv followed by administered 5 mg/kg/hr of sustaining dose. To be noted: in vivo. The class given is ADME, organism-based. In outline: (§5)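 Rats pretreated IV with a loading dose plus sustaining infusion (1 + 2.5, 1 + 5, 1 + 10 or 1 + 25 mg/kg + mg/kg/h). Arterial thrombosis was induced with FeCl2, and thrombus weight was measured; plasma concentrations were measured at each dose. n=6–8 per dose. Vehicle controls received 10% DMA/90% 5% dextrose IV.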

The nature of data set [12]: Half life in rat at 1 mg/kg, iv. The following applies: in vivo. On the set-up: dose 1 mg/kg, route intravenous. In kind it is ADME, organism-based. In outline: as §4
Data set [13] in a line: Clearance in rat at 1 mg/kg, iv. To be noted: in vivo. In kind it is ADME, organism-based. On the set-up: dose 1 mg/kg, route intravenous. In outline: as §4
Data set [14] has as its system Plasma. As to the kind of experiment: Plasma concentration in rabbit cuticle bleeding model at 15 mg/kg, iv followed by administered 23.4 mg/kg/hr of sustaining dose. The class given is ADME, organism-based, Oryctolagus cuniculus. To be noted: in vivo. In outline:
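Rabbit cuticle bleeding model with IV loading dose plus sustaining infusion (15 or 9 mg/kg + 23.4 mg/kg/h). Measured ex vivo platelet aggregation blockade, cuticle bleeding time, average plasma concentration and blood pressure.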

Data set [15] has as its system Plasma. In words: Plasma concentration in rat at 1 mg/kg, iv followed by administered 10 mg/kg/hr of sustaining dose. The following applies: in vivo. The class given is ADME, organism-based. In outline:
as §5

Data set [16] relates to Plasma. In words: Plasma concentration in rat at 1 mg/kg, iv followed by administered 25 mg/kg/hr of sustaining dose. In kind it is ADME, organism-based. The following applies: in vivo. In outline:
as §5

Data set [17] is described as follows: Volume of distribution at steady state in rat at 1 mg/kg, iv. In kind it is ADME, organism-based. Also noted: dose 1 mg/kg, route intravenous. The following applies: in vivo, read-out: Vdss. In outline: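 Rat PK: single 1 mg/kg IV dose in 10% EtOH/10% cremophor/80% H2O. Vss was derived from plasma concentration–time data.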
A short description of data set [18]: Oral bioavailability in rat at 5 mg/kg. In kind it is ADME, organism-based. The following applies: in vivo. In outline: as §4
Data set [19] can be described thus: Volume of distribution at steady state in rat at 2 mg/kg, iv and 5 mg/kg, po. The class given is ADME, organism-based. To be noted: in vivo, read-out: Vdss. In outline: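 Rats given 2 mg/kg IV and 5 mg/kg PO in 10% EtOH/10% cremophor/80% H2O. Vss was obtained from the IV pharmacokinetic profile.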
Data set [20] can be described thus: Half life in rat at 2 mg/kg, iv and 5 mg/kg, po. In kind it is ADME, organism-based. The following applies: in vivo. In outline:
as §4

Data set [21] in a line: Clearance in rat at 2 mg/kg, iv and 5 mg/kg, po. In kind it is ADME, organism-based. The following applies: in vivo. In outline: as §4

One may read the logP as a log measure of how a compound divides between an organic and an aqueous phase. High values mean higher lipophilicity, low ones lower lipophilicity. As a reminder, the bioavailability is the share of a dose that reaches the circulation, judged against a reference dose that is usually intravenous. Lower therefore signals poor availability. The term half-life denotes the time needed for the level to fall by half in the phase considered. Low readings indicate rapid decline, high ones slow decline.

Molecules are shown by their SMILES.

On to `CC(C)CCN1CCC(COc2ccc(NC(=O)Nc3cccnc3Oc3ccccc3C(C)(C)C)c(F)c2)CC1`, for which, in data set [1], the logP stood at 5.5.
As for `CN(C)CC(C)(C)COc1ccc(NC(=O)Nc2cccnc2Oc2ccccc2C(C)(C)C)cc1`, the remaining at 10 min in data set [2] was 12%. In addition, the Stability entry in data set [3] is on record as “Unstable”. The same molecule yielded a logP in data set [1] of 5.1.
The molecule `CC(C)(C)c1ccccc1Oc1ncccc1NC(=O)Nc1ccc(-c2ccccc2CO)cc1F` returned a logP in data set [1] of 5.5.
The same measure, in the same setting: in the case of `CC(C)CN1CCC(COc2ccc(NC(=O)Nc3cccnc3Oc3ccccc3C(C)(C)C)cc2)CC1` it was 4.5.
Still for that read-out and setting: in the case of `CN1CCN(c2ccc(NC(=O)Nc3cccnc3Oc3ccccc3C(C)(C)C)cc2)CC1` it was 3.9; in that of `CC(C)(C)c1ccccc1Oc1ncccc1NC(=O)Nc1ccc(N2CCCCC2)cc1`, 5.5.
The same measure, in the same setting: for `COC(=O)C1(c2ccc(NC(=O)Nc3cccnc3Oc3ccccc3C(C)(C)C)cc2)CC1` the value was 5.1.
Molecule `CC(C)(C)c1ccccc1Oc1ncccc1NC(=O)Nc1ccc(C2(CO)CC2)cc1` showed a logP in [1] of 4.6.
Turning to `CC(C)(C)c1ccccc1Oc1ncccc1NC(=O)Nc1ccc(OC(F)(F)F)cc1`, in data set [4], the bioavailability turned out to be 7%. For the same molecule, in data set [5], the remaining at 10 min worked out at 86%. The Vdss in [6] came to 5.6 L/kg. Moreover, in data set [7], the half-life was 15 h. The molecule further registered a logP in [1] of 5.7. In addition, in [8], the Papp A→B turned out to be 2.1 ×10⁻⁶ cm/s.
Turning to `CN(C)Cc1ccccc1-c1ccc(NC(=O)Nc2cccnc2Oc2ccccc2C(C)(C)C)c(F)c1`, in data set [9], the Stability result was “Unstable”. For the same molecule, the concentration in data set [10] turned out to be 1.3 µM; in data set [11], 3.6 µM; in data set [14], 5 µM; in data set [15], 8.5 µM; in [16] it was 13.7 µM. Besides, in [12], the half-life is 1.5 h. Moreover, the remaining at 10 min in data set [5] was determined as 24%. In data set [13], the clearance turned out to be 158 mL/min/kg. The Vd in data set [17] was determined as 8.7 L/kg. Further, the logP in data set [1] was found to be 5.3.
Turning to `CN(C)CC(C)(C)COc1ccc(NC(=O)Nc2cccnc2Oc2ccccc2[Si](C)(C)C)cc1`, the remaining at 10 min in data set [2] worked out at 29%. Also, the logP in data set [1] turned out to be 4.7.
The molecule `CC(C)(C)c1ccccc1Oc1ncccc1NC(=O)Nc1ccc(C2(CN3CCCC3)CC2)cc1` had a logP in [1] of 3.7.
Still for that read-out and setting: for `COCC1(c2ccc(NC(=O)Nc3cccnc3Oc3ccccc3C(C)(C)C)cc2)CC1` the value was 5.2.
For `CN(C)CC(C)(C)COc1ccc(NC(=O)Nc2cccnc2Oc2ccccc2C(C)(C)C)c(F)c1`, the Stability entry in data set [9] and in data set [3] was “Unstable” in each case. In [1], this molecule returned a logP of 5.2.
In [18], `CC(C)CN1CCC(COc2ccc(NC(=O)Nc3cccnc3Oc3ccccc3C(C)(C)C)c(F)c2)CC1` returned a bioavailability of 40%. For the same molecule, the remaining at 10 min in data set [5] turned out to be 67%. The Vd in data set [19] turned out to be 5 L/kg. The half-life in data set [20] was 3.4 h. Also, in data set [21], the clearance was 22 mL/min/kg. Moreover, in [1], the logP came out at 5.2. In addition, the Papp A→B in [8] was determined as 1.6 ×10⁻⁶ cm/s.
For the molecule `CN(C)Cc1cccc(-c2ccc(NC(=O)Nc3cccnc3Oc3ccccc3C(C)(C)C)c(F)c2)c1`, in data set [1], the log partition coefficient (logP) is 5.5.
Same read-out and setting: in the case of `CC(C)(C)c1ccccc1Oc1ncccc1NC(=O)Nc1ccc(N2CCNCC2)cc1` it was 3.2; in that of `CC(C)(C)c1ccccc1Oc1ncccc1NC(=O)Nc1ccc(N2CCN(Cc3ccccc3)CC2)cc1`, 5.8; in that of `CC(C)(C)c1ccccc1Oc1ncccc1NC(=O)Nc1ccc(OCC2CCN(Cc3ccccc3)CC2)cc1F`, 5.8.
`CC(C)(C)c1ccccc1Oc1ncccc1NC(=O)Nc1ccc(N2CCOCC2)cc1F` gave a logP in [1] of 4.5.
In data set [1], `CC(C)N1CCC(COc2ccc(NC(=O)Nc3cccnc3Oc3ccccc3C(C)(C)C)c(F)c2)CC1` returned a logP of 3.8.
The same measure, in the same setting: for `CN(C)Cc1ccc(-c2ccc(NC(=O)Nc3cccnc3Oc3ccccc3C(C)(C)C)c(F)c2)cc1` the value was 5.4; for `CN(C)Cc1ccc(NC(=O)Nc2cccnc2Oc2ccccc2C(C)(C)C)c(F)c1`, 4.2.
